The source of these data is ChEMBL document CHEMBL1157746, “Function-oriented synthesis of simplified caprazamycins: discovery of oxazolidine-containing uridine derivatives as antibacterial agents against drug-resistant bacteria” (J Med Chem, 2010).

Where only a bound is given, the exact number is not on record here.

Assay [1] deals with T1, Phospho-N-acetylmuramoyl-pentapeptide-transferase (Bacillus subtilis (strain 168), UniProt Q03521).
T1 sequence (Q03521 whole entry): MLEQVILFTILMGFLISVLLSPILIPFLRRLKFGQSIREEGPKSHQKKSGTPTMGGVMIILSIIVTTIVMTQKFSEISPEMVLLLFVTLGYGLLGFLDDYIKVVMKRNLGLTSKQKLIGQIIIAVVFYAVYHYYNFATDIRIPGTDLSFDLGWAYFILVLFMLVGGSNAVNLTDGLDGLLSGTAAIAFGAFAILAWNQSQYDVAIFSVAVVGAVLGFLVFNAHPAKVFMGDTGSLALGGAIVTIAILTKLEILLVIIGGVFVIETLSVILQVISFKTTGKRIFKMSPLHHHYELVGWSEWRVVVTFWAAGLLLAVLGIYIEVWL
In words: Inhibition of Bacillus subtilis MraY after 30 mins using UDP-MurNAc-pentapeptide as substrate.

The test system of assay [2] is Enterococcus faecium. In words: Antibacterial activity against vancomycin-resistant Enterococcus faecium SR-7917 clinical isolate after 20 hrs by two fold microdilution broth method. In kind it is functional. The conditions noted are these: SR7917, 20 h. An outline of the steps: (§1)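 NCCLS broth microdilution in cation-adjusted Mueller-Hinton broth. Serial 2-fold compound dilutions, inoculum 5×10⁴ CFU per well in 0.1 mL. Plates incubated at 35 °C for 20 h, then MIC (μg/mL) scored. Strains are clinical isolates from Japanese hospitals: MRSA SR3637, VanA E. faecalis SR7914, VanA E. faecium SR7917.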

For assay [3], the system named is Enterococcus faecalis. The assay can be described thus: Antibacterial activity against vancomycin-resistant Enterococcus faecalis SR-7914 clinical isolate after 20 hrs by two fold microdilution broth method. In kind it is functional. The conditions noted are these: SR7914, 20 h. An outline of the steps:
as §1
(In broth dilution the organism is exposed to a series of concentrations in liquid medium.)

For assay [4], the system named is Enterococcus faecium. The assay can be described thus: Antibacterial activity against Enterococcus faecium ATCC 19434 after 20 hrs by two fold microdilution broth method. In kind it is functional. To be noted: ATCC 19434, 20 h. The essentials:
(§2)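 NCCLS-recommended broth microdilution in cation-adjusted Mueller-Hinton broth; serial 2-fold compound dilutions; each well inoculated with 5×10⁴ CFU in 0.1 mL; incubated 35 °C for 20 h, then MIC (μg/mL) scored.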

For assay [5], the system named is Staphylococcus aureus. The assay can be described thus: Antibacterial activity against methicillin-resistant Staphylococcus aureus SR-3637 clinical isolate after 20 hrs by two fold microdilution broth method. The conditions noted are these: SR3637, 20 h. In kind it is functional. The essentials:
as §1

Assay [6] concerns Staphylococcus aureus. In words: Antibacterial activity against methicillin-sensitive Staphylococcus aureus ATCC 29213 after 20 hrs by two fold microdilution broth method. The conditions noted are these: ATCC 29213, 20 h. In kind it is functional. An outline of the steps:
as §2

In assay [7] the test system is Enterococcus faecalis. The assay can be described thus: Antibacterial activity against Enterococcus faecalis ATCC 29212 after 20 hrs by two fold microdilution broth method. In kind it is functional. The conditions noted are these: ATCC 29212, 20 h. The essentials:
as §2

In assay [1], `CCCCCCCCc1ccc(NC(=O)[C@@H](N)[C@H](O[C@@H]2O[C@H](CN)[C@@H](O)[C@H]2O)[C@H]2O[C@@H](n3ccc(=O)[nH]c3=O)[C@H](O)[C@@H]2O)cc1.O=C(O)C(F)(F)F` displayed a concentration for half-maximal inhibition (IC50) of 46 µM. Also, the minimal inhibitory concentration (MIC) against Enterococcus faecium [2] worked out at 32 µg/mL; against Enterococcus faecalis [3], 64 µg/mL; against Enterococcus faecium [4] it was 32 µg/mL; with Staphylococcus aureus [5], 64 µg/mL; with Staphylococcus aureus [6], 64 µg/mL; against Enterococcus faecalis [7], 16 µg/mL.

In assay [1], `CCCCCCCCCCCCNC(=O)[C@@H](N)[C@H](O[C@@H]1O[C@H](CN)[C@@H](O)[C@H]1O)[C@H]1O[C@@H](n2ccc(=O)[nH]c2=O)[C@H](O)[C@@H]1O.O=C(O)C(F)(F)F` gave an IC50 of 18 µM. Besides, the minimum inhibitory concentration (MIC) is 16 µg/mL with Enterococcus faecium [2]; 32 µg/mL against Enterococcus faecalis [3]; 16 µg/mL in the assay on Enterococcus faecium [4]; 64 µg/mL in the assay on Staphylococcus aureus [5]; 64 µg/mL in the assay on Staphylococcus aureus [6]; 16 µg/mL in the assay with Enterococcus faecalis [7].

`CCCCCCCCCCCC(=O)N[C@H](C(=O)O)[C@H](O[C@@H]1O[C@H](CN)[C@@H](O)[C@H]1O)[C@H]1O[C@@H](n2ccc(=O)[nH]c2=O)[C@H](O)[C@@H]1O.O=C(O)C(F)(F)F` yielded an IC50 in assay [1] of 63 µM. The minimum inhibitory concentration (MIC) against Enterococcus faecium [2], in the assay with Enterococcus faecalis [3], against Enterococcus faecium [4], against Staphylococcus aureus [5], in the assay on Staphylococcus aureus [6] and with Enterococcus faecalis [7] was over 64 µg/mL in each case.

For the compound `CCCCCCCCc1ccc(C(=O)N[C@H](C(=O)O)[C@H](O[C@@H]2O[C@H](CN)[C@@H](O)[C@H]2O)[C@H]2O[C@@H](n3ccc(=O)[nH]c3=O)[C@H](O)[C@@H]2O)cc1.O=C(O)C(F)(F)F`, the IC50 in assay [1] was found to be 256 µM. The MIC in the assay with Enterococcus faecium [2] is over 64 µg/mL; with Enterococcus faecalis [3], over 64 µg/mL; with Enterococcus faecium [4], over 64 µg/mL; in the assay on Staphylococcus aureus [5], over 64 µg/mL; against Staphylococcus aureus [6], over 64 µg/mL; against Enterococcus faecalis [7], 64 µg/mL.

As for `CCCCCCCCCCCCNC(=O)N[C@H](C(=O)O)[C@H](O[C@@H]1O[C@H](CN)[C@@H](O)[C@H]1O)[C@H]1O[C@@H](n2ccc(=O)[nH]c2=O)[C@H](O)[C@@H]1O.O=C(O)C(F)(F)F`, in assay [1], half-maximal inhibition (IC50) required 36 µM. Moreover, the MIC against Enterococcus faecium [2] is over 64 µg/mL; with Enterococcus faecalis [3], 64 µg/mL; against Enterococcus faecium [4], over 64 µg/mL; with Staphylococcus aureus [5] it was over 64 µg/mL; against Staphylococcus aureus [6], over 64 µg/mL; in the assay on Enterococcus faecalis [7], 64 µg/mL.

Consider `CCCCCCCCc1ccc(NC(=O)N[C@H](C(=O)O)[C@H](O[C@@H]2O[C@H](CN)[C@@H](O)[C@H]2O)[C@@H]2O[C@@H](n3ccc(=O)[nH]c3=O)[C@H](O)[C@@H]2O)cc1.O=C(O)C(F)(F)F`, for which the IC50 in assay [1] was determined as 75 µM. Moreover, the MIC against Enterococcus faecium [2] was over 64 µg/mL; in the assay with Enterococcus faecalis [3], 64 µg/mL; against Enterococcus faecium [4], over 64 µg/mL; with Staphylococcus aureus [5] it was over 64 µg/mL; against Staphylococcus aureus [6] it was over 64 µg/mL; with Enterococcus faecalis [7], 64 µg/mL.

In turn, `CCCCCCCCCCCCCCCC(=O)N1[C@H](C(=O)O)[C@@H]([C@H]2O[C@@H](n3ccc(=O)[nH]c3=O)[C@H](O)[C@@H]2O)O[C@@H]1CN` showed an IC50 in assay [1] of 740 µM. In addition, the MIC against Enterococcus faecium [2], in the assay with Enterococcus faecalis [3], in the assay on Enterococcus faecium [4], in the assay on Staphylococcus aureus [5], against Staphylococcus aureus [6] and against Enterococcus faecalis [7] was over 64 µg/mL in each case.

The compound `CCCCCCCCCCCCCCCC(=O)N1[C@H](C(=O)O)[C@@H]([C@H]2O[C@@H](n3ccc(=O)[nH]c3=O)[C@H](O)[C@@H]2O)O[C@@H]1CCN` had a half-inhibitory concentration (IC50) in assay [1] of 451 µM. Also, the minimal inhibitory concentration (MIC) in the assay with Enterococcus faecium [2], against Enterococcus faecalis [3], in the assay with Enterococcus faecium [4], with Staphylococcus aureus [5], in the assay with Staphylococcus aureus [6] and against Enterococcus faecalis [7] was over 64 µg/mL in each case.

For `CCCCCCCCCCCCCCCC(=O)N1[C@H](C(=O)O)[C@@H]([C@H]2O[C@@H](n3ccc(=O)[nH]c3=O)[C@H](O)[C@@H]2O)O[C@@H]1CCCN`, 360 µM corresponded to half-maximal inhibition in assay [1] (IC50). The MIC in the assay on Enterococcus faecium [2], with Enterococcus faecalis [3], in the assay with Enterococcus faecium [4], against Staphylococcus aureus [5], with Staphylococcus aureus [6] and in the assay with Enterococcus faecalis [7] was over 64 µg/mL each time.

`CCCCCCCCCCCCCCCC(=O)N1[C@H](C(=O)OC)[C@@H]([C@H]2O[C@@H](n3ccc(=O)[nH]c3=O)[C@H](O)[C@@H]2O)O[C@@H]1CN.Cl` had an IC50 in assay [1] of 980 µM. Further, the MIC was 16 µg/mL in the assay on Enterococcus faecium [2]; 64 µg/mL in the assay with Enterococcus faecalis [3]; 32 µg/mL against Enterococcus faecium [4]; 13 µg/mL with Staphylococcus aureus [5]; over 64 µg/mL against Staphylococcus aureus [6]; 32 µg/mL with Enterococcus faecalis [7].

In assay [1], `CCCCCCCCCCCCCCCC(=O)N1[C@H](C(=O)OC)[C@@H]([C@H]2O[C@@H](n3ccc(=O)[nH]c3=O)[C@H](O)[C@@H]2O)O[C@@H]1CCN.Cl` had a half-inhibitory concentration (IC50) of 920 µM. In addition, the MIC against Enterococcus faecium [2] came to 8 µg/mL; with Enterococcus faecalis [3], 16 µg/mL; with Enterococcus faecium [4] it was 4 µg/mL; against Staphylococcus aureus [5], 8 µg/mL; with Staphylococcus aureus [6], 8 µg/mL; against Enterococcus faecalis [7], 8 µg/mL.

In assay [1], `CCCCCCCCCCCCCCCC(=O)N1[C@H](C(=O)OC)[C@@H]([C@H]2O[C@@H](n3ccc(=O)[nH]c3=O)[C@H](O)[C@@H]2O)O[C@@H]1CCCN.Cl` came in with an IC50 of 1200 µM. In addition, the minimum inhibitory concentration (MIC) with Enterococcus faecium [2] turned out to be 4 µg/mL; in the assay with Enterococcus faecalis [3] it was 16 µg/mL; in the assay on Enterococcus faecium [4] it was 8 µg/mL; in the assay on Staphylococcus aureus [5], 8 µg/mL; in the assay on Staphylococcus aureus [6], 8 µg/mL; against Enterococcus faecalis [7] it was 8 µg/mL.

A word on the IC50: it is the concentration at which inhibition is half-maximal. A low value points to greater potency. A word on the MIC: it is the least concentration at which growth counts as inhibited. A low value points to greater potency.
